Reference: ChEMBL document CHEMBL3045248, “Stereoselective synthesis and antifungal activities of (E)-alpha-(methoxyimino)benzeneacetate derivatives containing 1,3,5-substituted pyrazole ring” (2006)

Assays:
Assay type in all cases: functional
[1] = tested on: Botryosphaeria berengeriana; assay: Fungicidal activity against Botryosphaeria berengeriana assessed as inhibition of mycelial elongation at 50 ug/mL incubated for 48 hr
Procedure, shortened: (§1)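 Poisoned-food plate assay on potato glucose agar: DMF stock of 500 mg/L mixed 1:9 into molten medium at 50 °C, poured and set, then seeded with a 4 mm mycelial disk. Plates inverted, incubated 28 °C for 48 h. Water as blank control. Colony radius (mm) measured, triplicate; inhibition I = [(C − T)/C] × 100% versus control radius. Field isolates from crops.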

[2] = tested on: Rhizoctonia solani; assay: Fungicidal activity against Rhizoctonia solani assessed as inhibition of mycelial elongation at 50 ug/mL incubated for 48 hr; procedure, shortened: as §1
[3] = tested on: Bipolaris maydis; assay: Fungicidal activity against Cochliobolus heterostrophus assessed as inhibition of mycelial elongation at 50 ug/mL incubated for 48 hr; procedure, shortened: as §1
[4] = tested on: Fusarium graminearum; assay: Fungicidal activity against Fusarium graminearum assessed as inhibition of mycelial elongation at 50 ug/mL incubated for 48 hr
Procedure, shortened: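 Field isolate of G. zeae taken from crops. A 500 mg/L DMF stock (1 mL) was mixed with 9 mL molten potato glucose agar at 50 °C and poured into plates. A 4 mm mycelial disk was placed on each plate, which was inverted and kept at 28 °C for 48 h. Water served as the blank. Colony radius was measured in triplicate, and inhibition was calculated as (C−T)/C×100%.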

[5] = tested on: Botrytis cinerea; assay: Fungicidal activity against Botryotinia fuckeliana assessed as inhibition of mycelial elongation at 50 ug/mL incubated for 48 hr; procedure, shortened: as §1

Question: CO/N=C(/C(=O)OC)c1ccccc1CO/N=C/c1c(C)nn(C)c1Oc1cccc(C(F)(F)F)c1 was tested. Which inhibition at 50 µg/mL [1] did it give?
Answer: 88.2%

Question: And the inhibition at 50 µg/mL [2]?
Answer: 83.7%

Question: And the inhibition at 50 µg/mL [3]?
Answer: 68.2%

Question: What about the inhibition at 50 µg/mL [4] of the same molecule?
Answer: 68.8%

Question: What about the inhibition at 50 µg/mL [5] of the same molecule?
Answer: 92.3%

Question: What does the source list for CO/N=C(/C(=O)OC)c1ccccc1CO/N=C/c1c(C)nn(C)c1OC?
Answer: inhibition at 50 µg/mL [1]: 100%; inhibition at 50 µg/mL [2]: 82.7%; inhibition at 50 µg/mL [3]: 86.7%; inhibition at 50 µg/mL [4]: 79.4%; inhibition at 50 µg/mL [5]: 85.4%

Question: Which results are given for CO/N=C(/C(=O)OC)c1ccccc1CO/N=C/c1c(C)nn(C)c1Oc1cccc(C)c1?
Answer: inhibition at 50 µg/mL [1]: 100%; inhibition at 50 µg/mL [2]: 88%; inhibition at 50 µg/mL [3]: 81.8%; inhibition at 50 µg/mL [4]: 96.9%; inhibition at 50 µg/mL [5]: 80.8%

Question: For CO/N=C(/C(=O)OC)c1ccccc1COc1ccccc1C [KRESOXIM-METHYL], which inhibition at 50 µg/mL [1] is on record?
Answer: 98.5%

Question: What about the inhibition at 50 µg/mL [2] of the same molecule?
Answer: 66.1%

Question: What about the inhibition at 50 µg/mL [3] of the same molecule?
Answer: 90.6%

Question: What about the inhibition at 50 µg/mL [4] of the same molecule?
Answer: 96.8%

Question: And the inhibition at 50 µg/mL [5]?
Answer: 97.2%

Question: How did the inhibition at 50 µg/mL [1] turn out when CO/N=C(/C(=O)OC)c1ccccc1CO/N=C/c1c(C)nn(C)c1Oc1cccc([N+](=O)[O-])c1 was run?
Answer: 77.8%

Question: What about the inhibition at 50 µg/mL [2] of the same molecule?
Answer: 91.6%

Question: What about the inhibition at 50 µg/mL [3] of the same molecule?
Answer: 64.3%

Question: And the inhibition at 50 µg/mL [4]?
Answer: 62.9%

Question: What about the inhibition at 50 µg/mL [5] of the same molecule?
Answer: 98.8%

Question: What does the source list for CO/N=C(/C(=O)OC)c1ccccc1CO/N=C/c1c(C)nn(C)c1OCC(F)(F)F?
Answer: inhibition at 50 µg/mL [1]: 95.5%; inhibition at 50 µg/mL [2]: 91.8%; inhibition at 50 µg/mL [3]: 90.9%; inhibition at 50 µg/mL [4]: 80%; inhibition at 50 µg/mL [5]: 100%

Question: For CO/N=C(/C(=O)OC)c1ccccc1CO/N=C/c1c(C)nn(C)c1Oc1ccc(Cl)cc1, which inhibition at 50 µg/mL [1] is on record?
Answer: 92.6%

Question: And the inhibition at 50 µg/mL [2]?
Answer: 100%

Question: And the inhibition at 50 µg/mL [3]?
Answer: 92.9%

Question: And the inhibition at 50 µg/mL [4]?
Answer: 80%

Question: And the inhibition at 50 µg/mL [5]?
Answer: 100%

Question: With CO/N=C(/C(=O)OC)c1ccccc1CO/N=C/c1c(C)nn(C)c1Oc1ccc(F)cc1 as the molecule, how does the inhibition at 50 µg/mL [1] read?
Answer: 100%

Question: What about the inhibition at 50 µg/mL [2] of the same molecule?
Answer: 90.2%

Question: What about the inhibition at 50 µg/mL [3] of the same molecule?
Answer: 86.4%

Question: What about the inhibition at 50 µg/mL [4] of the same molecule?
Answer: 59.4%

Question: And the inhibition at 50 µg/mL [5]?
Answer: 88.5%

Question: How did the inhibition at 50 µg/mL [1] turn out when CCOc1c(/C=N/OCc2ccccc2/C(=N\OC)C(=O)OC)c(C)nn1C was run?
Answer: 100%

Question: And the inhibition at 50 µg/mL [2]?
Answer: 92.5%

Question: What about the inhibition at 50 µg/mL [3] of the same molecule?
Answer: 92.6%

Question: What about the inhibition at 50 µg/mL [4] of the same molecule?
Answer: 90.5%

Question: What about the inhibition at 50 µg/mL [5] of the same molecule?
Answer: 96.8%

Question: With CO/N=C(/C(=O)OC)c1ccccc1CO/N=C/c1c(C)nn(C)c1Oc1ccc(C)cc1 as the molecule, how does the inhibition at 50 µg/mL [1] read?
Answer: 88.2%

Question: What about the inhibition at 50 µg/mL [2] of the same molecule?
Answer: 90.2%

Question: And the inhibition at 50 µg/mL [3]?
Answer: 72.7%

Question: What about the inhibition at 50 µg/mL [4] of the same molecule?
Answer: 50%

Question: What about the inhibition at 50 µg/mL [5] of the same molecule?
Answer: 80.8%

Question: How did the inhibition at 50 µg/mL [1] turn out when CO/N=C(/C(=O)OC)c1ccccc1CO/N=C/c1c(C)nn(C)c1Oc1ccccc1F was run?
Answer: 88.2%

Question: And the inhibition at 50 µg/mL [2]?
Answer: 83.7%

Question: And the inhibition at 50 µg/mL [3]?
Answer: 68.2%

Question: And the inhibition at 50 µg/mL [4]?
Answer: 50%

Question: And the inhibition at 50 µg/mL [5]?
Answer: 84.6%

Question: Which inhibition at 50 µg/mL [1] does the source give for CCCOc1c(/C=N/OCc2ccccc2/C(=N\OC)C(=O)OC)c(C)nn1C here?
Answer: 93.8%

Question: What about the inhibition at 50 µg/mL [2] of the same molecule?
Answer: 87.8%

Question: What about the inhibition at 50 µg/mL [3] of the same molecule?
Answer: 85%

Question: What about the inhibition at 50 µg/mL [4] of the same molecule?
Answer: 78.4%

Question: What about the inhibition at 50 µg/mL [5] of the same molecule?
Answer: 87.1%

Question: Which results are given for CO/N=C(/C(=O)OC)c1ccccc1CO/N=C/c1c(C)nn(C)c1Oc1ccc(Cl)cc1Cl?
Answer: inhibition at 50 µg/mL [1]: 96.3%; inhibition at 50 µg/mL [2]: 99%; inhibition at 50 µg/mL [3]: 92.9%; inhibition at 50 µg/mL [4]: 88.6%; inhibition at 50 µg/mL [5]: 100%

Question: For CO/N=C(/C(=O)OC)c1ccccc1CO/N=C/c1c(C)nn(C)c1Oc1ccccc1C, which inhibition at 50 µg/mL [1] is on record?
Answer: 76.5%

Question: And the inhibition at 50 µg/mL [2]?
Answer: 83.7%

Question: What about the inhibition at 50 µg/mL [3] of the same molecule?
Answer: 72.7%

Question: What about the inhibition at 50 µg/mL [4] of the same molecule?
Answer: 53.1%

Question: What about the inhibition at 50 µg/mL [5] of the same molecule?
Answer: 80.8%
